Active and inactive are the calls of the source. The calls are words filed in the database; no cut-off is given here.
Assays:
[1] = Cmax in humanized mouse at 200 mg/kg, sc measured on day 1 post dose by LC-MS/MS analysis; format: ADME, organism-based; parameters: dose 200 mg/kg, route subcutaneous; conditions: in vivo
[2] = Drug uptake in humanized mouse liver at 50 mg/kg, sc after 24 hrs by LC-MS/MS analysis; format: ADME, organism-based; conditions: read-out: Drug uptake
Method in brief: (§1)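 Uninfected humanized mice given 50 or 200 mg/kg subcutaneously once daily as a methocel suspension for 8 days; liver concentration measured 24 h after dosing.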

Hepatitis B virus = test: Antiviral activity against Hepatitis B virus infected in human HepG2.117 cells assessed as inhibition of viral DNA level after 3 days by real time PCR; format: functional, organism-based; conditions: HepG2.117, 72 h
[3] = Drug metabolism in mouse liver microsomes at 1 uM after 15 mins by LC-MS/MS analysis; format: ADME, microsome; conditions: read-out: Drug metabolism
Method in brief: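 Compound incubated 15 min with human or mouse liver microsomes; stability expressed as percent turnover (metabolised) at 15 min.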

HepG2 = test: Cytotoxicity against human HepG2 cells after 4 to 6 days by resazurin assay; format: cell-based; conditions: hepg2
[4] = Half life in C57BL/6 mouse at 2.5 mg/kg, iv by LC-MS/MS analysis; format: ADME, organism-based; conditions: in vivo
Method in brief: (§2)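 Single-dose PK in C57BL/6 mice after intravenous or oral dosing, with oral doses of 10 and 50 mg/kg; plasma clearance and volume of distribution taken from the i.v. arm.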

[5] = Half life in C57BL/6 mouse at 10 mg/kg, po by LC-MS/MS analysis; format: ADME, organism-based; conditions: in vivo; method in brief: as §2
[6] = Half life in C57BL/6 mouse at 50 mg/kg, po by LC-MS/MS analysis; format: ADME, organism-based; conditions: in vivo; method in brief: as §2
[7] = Cmax in C57BL/6 mouse at 10 mg/kg, po by LC-MS/MS analysis; format: ADME, organism-based; parameters: dose 10 mg/kg, route oral; conditions: in vivo
[8] = Cmax in C57BL/6 mouse at 50 mg/kg, po by LC-MS/MS analysis; format: ADME, organism-based; parameters: dose 50 mg/kg, route oral; conditions: in vivo
[9] = Tmax in C57BL/6 mouse at 10 mg/kg, po by LC-MS/MS analysis; format: ADME, organism-based; conditions: in vivo
Method in brief: (§3)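 Single-dose PK in C57BL/6 mice given compound intravenously and orally, with oral doses of 10 and 50 mg/kg. Plasma clearance, volume of distribution and oral bioavailability were derived from the plasma profiles.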

[10] = Tmax in C57BL/6 mouse at 50 mg/kg, po by LC-MS/MS analysis; format: ADME, organism-based; conditions: in vivo; method in brief: as §3
[11] = Tmax in C57BL/6 mouse at 50 mg/kg, sc by LC-MS/MS analysis; format: ADME, organism-based; conditions: in vivo
Method in brief: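 C57BL/6 mice dosed subcutaneously at 50 mg/kg to bypass first-pass metabolism; plasma and liver levels sampled 24 h after dosing.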

[12] = Oral bioavailability in C57BL/6 mouse at 10 mg/kg by LC-MS/MS analysis; format: ADME, organism-based; conditions: in vivo; method in brief: as §3
[13] = Oral bioavailability in C57BL/6 mouse at 50 mg/kg by LC-MS/MS analysis; format: ADME, organism-based; conditions: in vivo; method in brief: as §3
[14] = Inhibition of calcium channel (unknown origin); parameters: species or system Homo sapiens
[15] = biological target: Voltage-gated inwardly rectifying potassium channel KCNH2 (Homo sapiens, UniProt Q12809); test: Inhibition of human ERG
Sequence of Voltage-gated inwardly rectifying potassium channel KCNH2 (Q12809 whole entry): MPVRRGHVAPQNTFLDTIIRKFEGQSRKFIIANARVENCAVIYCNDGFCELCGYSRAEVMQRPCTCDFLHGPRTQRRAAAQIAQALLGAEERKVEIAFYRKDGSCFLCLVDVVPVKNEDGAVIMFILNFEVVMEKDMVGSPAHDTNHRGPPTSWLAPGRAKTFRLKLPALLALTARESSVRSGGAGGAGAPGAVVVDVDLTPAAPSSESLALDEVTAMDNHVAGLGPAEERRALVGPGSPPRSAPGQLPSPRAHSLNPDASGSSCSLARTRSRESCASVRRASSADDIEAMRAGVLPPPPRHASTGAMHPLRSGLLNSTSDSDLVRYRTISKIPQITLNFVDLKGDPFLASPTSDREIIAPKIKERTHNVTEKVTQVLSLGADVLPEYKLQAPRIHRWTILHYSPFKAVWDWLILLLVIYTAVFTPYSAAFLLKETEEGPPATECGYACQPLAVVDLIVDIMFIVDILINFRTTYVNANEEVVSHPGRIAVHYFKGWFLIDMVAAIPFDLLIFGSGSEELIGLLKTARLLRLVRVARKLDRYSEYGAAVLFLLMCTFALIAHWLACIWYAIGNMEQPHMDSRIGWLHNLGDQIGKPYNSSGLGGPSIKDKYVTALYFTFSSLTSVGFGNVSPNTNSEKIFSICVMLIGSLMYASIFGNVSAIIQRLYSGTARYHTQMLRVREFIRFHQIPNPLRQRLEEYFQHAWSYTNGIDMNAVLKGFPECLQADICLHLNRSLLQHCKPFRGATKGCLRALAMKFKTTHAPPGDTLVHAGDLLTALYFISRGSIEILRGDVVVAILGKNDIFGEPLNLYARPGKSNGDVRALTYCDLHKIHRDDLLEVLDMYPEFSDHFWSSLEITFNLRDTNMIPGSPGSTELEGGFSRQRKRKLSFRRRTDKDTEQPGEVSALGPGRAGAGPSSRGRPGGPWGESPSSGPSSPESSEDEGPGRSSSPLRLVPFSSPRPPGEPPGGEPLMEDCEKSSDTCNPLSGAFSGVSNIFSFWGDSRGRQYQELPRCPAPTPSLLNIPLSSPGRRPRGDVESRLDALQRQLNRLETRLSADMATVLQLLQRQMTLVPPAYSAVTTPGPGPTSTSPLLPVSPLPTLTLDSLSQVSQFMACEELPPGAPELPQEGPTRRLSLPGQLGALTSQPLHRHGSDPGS

Cytochrome P450 2D6 = Cytochrome P450 2D6 (Homo sapiens, UniProt P10635); test: Inhibition of CYP2D6 (unknown origin); format: ADME
Sequence of Cytochrome P450 2D6 (P10635 whole entry): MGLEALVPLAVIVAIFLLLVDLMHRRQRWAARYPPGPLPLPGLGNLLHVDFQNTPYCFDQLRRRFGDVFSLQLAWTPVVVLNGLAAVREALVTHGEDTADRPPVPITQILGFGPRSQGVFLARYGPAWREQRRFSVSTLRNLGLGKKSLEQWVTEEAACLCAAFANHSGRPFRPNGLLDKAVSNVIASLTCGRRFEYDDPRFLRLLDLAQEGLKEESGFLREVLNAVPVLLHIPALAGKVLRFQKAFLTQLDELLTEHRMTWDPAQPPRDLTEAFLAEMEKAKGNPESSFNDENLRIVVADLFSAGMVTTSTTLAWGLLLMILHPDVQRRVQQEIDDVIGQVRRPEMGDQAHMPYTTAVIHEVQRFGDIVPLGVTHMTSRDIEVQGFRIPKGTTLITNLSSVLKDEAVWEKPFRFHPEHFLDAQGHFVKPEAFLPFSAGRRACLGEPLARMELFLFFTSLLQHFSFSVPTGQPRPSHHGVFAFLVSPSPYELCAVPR

MDR1 (P-gp) = test: Apparent permeability in pig LLC-PK1 cells expressing human MDR1 from apical to basolateral side in absence of P-gp inhibitor GF-120918; format: ADME, cell-based, Sus scrofa
Method in brief: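 LLC-PK1-MDR1 monolayers; apical-to-basolateral apparent permeability measured without the P-gp inhibitor GF-120,918, run in parallel with an inhibitor-containing arm to form a +GF/−GF ratio.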

[16] = Unbound fraction in human plasma; format: ADME, cell-free
[17] = Cmax in humanized mouse at 50 mg/kg, sc measured on day 1 post dose by LC-MS/MS analysis; format: ADME, organism-based; parameters: dose 50 mg/kg, route subcutaneous; conditions: in vivo
[18] = Tmax in humanized mouse at 50 mg/kg, sc measured on day 1 post dose by LC-MS/MS analysis; format: ADME, organism-based; conditions: in vivo
[19] = Tmax in humanized mouse at 200 mg/kg, sc measured on day 1 post dose by LC-MS/MS analysis; format: ADME, organism-based; conditions: in vivo
[20] = AUC (0 to 24 hrs) in humanized mouse at 50 mg/kg, sc for 8 days measured on day 8 post last dose by LC-MS/MS analysis; format: ADME, organism-based; parameters: time < 24 hr, dose 50 mg/kg, route subcutaneous; conditions: in vivo
[21] = AUC (0 to 24 hrs) in humanized mouse at 200 mg/kg, sc for 8 days measured on day 8 post last dose by LC-MS/MS analysis; format: ADME, organism-based; parameters: time < 24 hr, dose 200 mg/kg, route subcutaneous; conditions: in vivo
[22] = AUC (0 to infinity) in humanized mouse at 50 mg/kg, sc for 8 days measured on day 8 post last dose by LC-MS/MS analysis; format: ADME, organism-based; parameters: dose 50 mg/kg, time infinity, route subcutaneous; conditions: in vivo
[23] = AUC (0 to infinity) in humanized mouse at 200 mg/kg, sc measured on day 1 post dose by LC-MS/MS analysis; format: ADME, organism-based; parameters: dose 200 mg/kg, route subcutaneous, time infinity; conditions: in vivo
[24] = AUC (0 to infinity) in humanized mouse at 200 mg/kg, sc for 8 days measured on day 8 post last dose by LC-MS/MS analysis; format: ADME, organism-based; parameters: dose 200 mg/kg, route subcutaneous, time infinity; conditions: in vivo
[25] = Drug uptake in humanized mouse liver at 200 mg/kg, sc after 24 hrs by LC-MS/MS analysis; format: ADME, organism-based; conditions: read-out: Drug uptake; method in brief: as §1
Mus musculus = test: Hepatotoxicity in chimeric mouse with humanized liver infected with HBV genotype D assessed as decrease in human albumin level in mouse serum at 200 mg/kg, sc qd for 28 days; format: toxicity, organism-based; conditions: in vivo, 672 h
Method in brief: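 Cytotoxicity to human hepatocytes was judged in HBV genotype D-infected chimeric mice (≥70% human hepatocyte replacement) by tracking serum human albumin over time. Dosing was once daily for 28 days at 200 mg/kg s.c., with oral saline and oral entecavir 0.03 mg/kg as controls.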

HBV genotype D = test: Antiviral activity against HBV genotype D infected in chimeric mouse with humanized liver assessed as log reduction in viral DNA level in serum at 200 mg/kg, sc qd for 28 days by RT-PCR method; format: functional, hepatitis B virus genotype D
Method in brief: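 HBV genotype D-infected chimeric mice with humanized liver (human hepatocyte replacement index ≥70%, judged by serum human albumin). Dosing was once daily for 28 days: test article 200 mg/kg s.c., entecavir 0.03 mg/kg oral as positive control, and oral saline as negative control. The read-out was serum HBV DNA (copies/mL), given as mean log change from baseline at day 29.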

[26] = biological target: 5-hydroxytryptamine receptor 2B (Homo sapiens, UniProt P41595); test: Agonist activity at 5-HT2B (unknown origin); format: functional
Sequence of 5-hydroxytryptamine receptor 2B (P41595 whole entry): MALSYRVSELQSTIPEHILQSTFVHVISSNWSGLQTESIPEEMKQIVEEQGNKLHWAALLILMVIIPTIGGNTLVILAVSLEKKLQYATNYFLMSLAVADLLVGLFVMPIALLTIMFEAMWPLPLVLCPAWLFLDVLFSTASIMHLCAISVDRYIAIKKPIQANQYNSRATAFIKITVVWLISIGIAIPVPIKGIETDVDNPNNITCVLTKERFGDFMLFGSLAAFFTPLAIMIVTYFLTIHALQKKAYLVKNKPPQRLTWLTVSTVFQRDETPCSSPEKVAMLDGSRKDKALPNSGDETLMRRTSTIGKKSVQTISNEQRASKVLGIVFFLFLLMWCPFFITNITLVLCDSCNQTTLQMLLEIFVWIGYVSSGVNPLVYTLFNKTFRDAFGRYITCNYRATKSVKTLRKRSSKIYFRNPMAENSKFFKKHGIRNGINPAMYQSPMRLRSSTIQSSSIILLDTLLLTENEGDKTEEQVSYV

[27] = Drug metabolism in human primary hepatocytes assessed as cleavage of N-phenylamide; format: ADME, cell-based, Hepatocyte
Method in brief: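 Compound incubated with primary hepatocytes and checked for cleavage of the N-phenylamide bond.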

Structure (SMILES): Cc1cc(NC(=O)c2cccc(S(=O)(=O)N[C@H]3CCOC3)c2)ccc1F
- Cmax [1]: 2110 ng/mL
- concentration at 24 h [2]: 570 ng/g
- EC50 (Hepatitis B virus): 0.43 µM
- metabolised at 0.25 h, 1 µM [3]: 51%
- EC20 (HepG2): 10 to 30 µM
- half-life [4]: 25.2 min
- half-life [5]: 66 min
- half-life [6]: 144 min
- Cmax [7]: 1940 ng/mL
- Cmax [8]: 9440 ng/mL
- Tmax [9]: 30 min
- Tmax [10]: 42 min
- Tmax [11]: 60 min
- bioavailability [12]: 40%
- bioavailability [13]: 66%
- IC50 [14]: > 10 µM
- IC50 [15]: > 10 µM
- IC50 (Cytochrome P450 2D6): > 10 µM
- Papp A→B (MDR1 (P-gp)): 7.3 ×10⁻⁶ cm/s
- fraction unbound [16]: 0.081
- Cmax [17]: 2190 ng/mL
- Tmax [18]: 60 min
- Tmax [19]: 48 min
- AUC at 24 h [20]: 19200 ng·h/mL
- AUC at 24 h [21]: 86900 ng·h/mL
- AUC(0-inf) [22]: 20700 ng·h/mL
- AUC(0-inf) [23]: 12700 ng·h/mL
- AUC(0-inf) [24]: 119000 ng·h/mL
- concentration at 24 h [25]: 4880 ng/g
- Activity (Mus musculus): Non-Toxic
- log(activity) (HBV genotype D): 2.77
- Activity [26]: inactive
- Drug metabolism [27]: Metabolite_Notdetected
